UCH37 DUB inh: blocks the human deubiquitinase UCH37 | purified proteasome/UCH37, Ub-AMC cleavage fluorescence | inhibition, % (test concentration not listed) | 330,000 tested, 0.33% active | AID 588478;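 active = mean inhibition over replicate wells above about 20%, limit read from the data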;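 also: 0% = compound-free wells with enzyme and 100% = wells lacking proteasome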
Target sequence (Q9Y5K5 whole entry, looked up): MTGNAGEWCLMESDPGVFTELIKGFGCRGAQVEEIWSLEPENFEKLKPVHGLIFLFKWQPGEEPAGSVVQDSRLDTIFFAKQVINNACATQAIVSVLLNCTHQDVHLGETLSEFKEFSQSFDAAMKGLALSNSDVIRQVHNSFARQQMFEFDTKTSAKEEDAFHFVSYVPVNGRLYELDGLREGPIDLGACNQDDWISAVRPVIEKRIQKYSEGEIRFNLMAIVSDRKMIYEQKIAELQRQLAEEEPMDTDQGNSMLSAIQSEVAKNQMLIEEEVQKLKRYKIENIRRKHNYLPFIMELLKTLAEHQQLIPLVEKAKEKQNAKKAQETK
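Material: human UCH37 enzyme supplied as purified proteasome complex. Measure: % inhibition of Ub-AMC cleavage fluorescence. Medium: pH 7.4 Tris-HCl (50 mM) with ovalbumin, ATP-MgCl2, DTT. Times: 30 min preincubation with enzyme, 25 min cleavage at room temperature. Detection: AMC fluorescence intensity at 355/460 nm.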
H9c2 protect: modulators protecting cardiomyocytes from myocardial damage. H9c2 cardiomyocytes, H2O2 injury protection, ATPLite, 2 h. protection from H2O2 cell death, % at 20 µM. 360,000 tested, 0.63% active;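 active = compounds giving at least 50% protection of heart cells from peroxide-induced death in the single-dose screen, raw or plate-pattern-corrected value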;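 also: 0% = DMSO wells with peroxide and 100% = DMSO wells without peroxide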
MIN6 prolif-1: MIN6 beta-cell proliferation induction; MIN6 cells proliferation, ATPlite luminescence, 48 h; cells starved in 0.2% serum; 100% = growth in 10% serum; proliferation, % at 10 µM; 330,000 tested, 0.29% active; AID 2380;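 active = compounds whose signal lies at least 3.5 SD above the mean of all wells on their plate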;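 also: 0% = DMSO-treated cells in low-serum medium and 100% = 10% serum control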
iPSC survival up: enhancers of human iPSC single-cell survival; hiPSC single-cell survival, ATPlite luminescence; 100% = ROCK inhibitor wells, 0% = DMSO; survival enhancement, % at 20 µM; 360,000 tested, 0.044% active; in the data active = survival enhancement above about 18%;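 also: cells exposed to compounds for 16 hours before the ATP read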
CRFR2-BP ag: CRF-BP/CRF-R2 complex agonism; HEK293 CRF-R2/CRF-BP, calcium dye fluorescence (FLIPR); percent of saturating CRF peptide response; activation, % at 13.2 µM; 350,000 tested, 0.46% active; AID 588473;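 active = activation of at least 50%, plus an integration ratio under a set limit after plate pattern correction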;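 also: plate controls were neutral control wells without compound for no effect and CRF at EC100 for full effect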
CRFR2-BP antag: blocks CRF-induced signaling of the CRF-BP/CRF-R2 complex | HEK293 CRF-R2/CRF-BP, CRF-induced calcium fluorescence | inhibition, % at 11.8 µM | 350,000 tested, 0.59% active;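 active = inhibition of the ligand-induced calcium signal above about 50% at the single tested concentration, limit read from the data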
MIN6 prolif-2: confirmation of inducers of beta-cell replication in MIN6 cells; shares compounds with MIN6 prolif-1; MIN6 beta-cell proliferation, ATPlite luminescence, 48 h; cells kept in 0.2% serum; scaled between 0.2% and 10% serum; proliferation increase, % at 50 µM; 920 tested, under 10 active;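 active = proliferation increase above 40% at any of the four tested concentrations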
* marks the source's active call; other numbers are inactive results. An excerpt weighted towards active compounds, which were near 2.1% of everything screened.

Results for Nc1nonc1-n1nnc(C(=O)NN=Cc2cccc(F)c2)c1-c1ccc2c(c1)OCO2 ?
UCH37 DUB inh: -2

How did Nc1cc(C(=O)NN=Cc2cccc([N+](=O)[O-])c2)n[nH]c1=O do in these assays?
UCH37 DUB inh: 0

Results for O=C(O)Cc1cn(Cc2ccc(F)cc2)c2ccccc12 ?
UCH37 DUB inh: 5; H9c2 protect: 14; MIN6 prolif-1: 7.4*; iPSC survival up: 3; CRFR2-BP ag: 0; CRFR2-BP antag: -10; MIN6 prolif-2: -3

How did COc1ccc(C2=Nn3c(nnc3-c3ccncc3)SC2)cc1 do in these assays?
UCH37 DUB inh: 5; H9c2 protect: 7; MIN6 prolif-1: 14*; iPSC survival up: 1; CRFR2-BP ag: 0; CRFR2-BP antag: 9; MIN6 prolif-2: 4

Results for CCOC(=O)C1CCN(C(=O)CCC2CCCC2)CC1 ?
UCH37 DUB inh: 0; H9c2 protect: -1; MIN6 prolif-1: 6.1*; iPSC survival up: -1; CRFR2-BP ag: 1; CRFR2-BP antag: 0; MIN6 prolif-2: 0

How did CC(=O)Nc1cc(-c2cccc(N)c2)cn2c(-c3ccc(C(C)=O)cc3)cnc12 do in these assays?
H9c2 protect: 39; iPSC survival up: 0

How did CCCCCCc1cc2cc(C(=O)Nc3ccccc3)c(=O)oc2cc1O do in these assays?
UCH37 DUB inh: -64; H9c2 protect: -10; MIN6 prolif-1: -5; iPSC survival up: 0; CRFR2-BP ag: 39; CRFR2-BP antag: -2

How did CCOc1ccccc1Nc1cc2n(c(=O)n1)CCc1cc(OC)c(OC)cc1-2 do in these assays?
H9c2 protect: 7; MIN6 prolif-1: 12*; iPSC survival up: 1; CRFR2-BP ag: 0; CRFR2-BP antag: 13; MIN6 prolif-2: -1

How did CN(N=Cc1cc(Br)cc(Br)c1O)c1cccc(C(F)(F)F)n1 do in these assays?
UCH37 DUB inh: 6

Results for Cc1ccc(C)c(S(=O)(=O)NC2CCS(=O)(=O)C2)c1 (stereo not drawn) ?
H9c2 protect: -6; MIN6 prolif-1: 12*; iPSC survival up: 0; CRFR2-BP ag: 1; CRFR2-BP antag: 1; MIN6 prolif-2: -2

What do the screens show for `CC(C)(CN1CCc2ccccc2C1)NS(=O)(=O)c1ccccc1`?
UCH37 DUB inh: 4; H9c2 protect: -8; MIN6 prolif-1: 7.7*; iPSC survival up: 0; CRFR2-BP ag: 1; CRFR2-BP antag: -13; MIN6 prolif-2: -6

Results for C/C(=N/Nc1ncc(C(F)(F)F)cc1Cl)c1ccncc1 ?
H9c2 protect: -6; MIN6 prolif-1: 7.8*; iPSC survival up: 0; CRFR2-BP ag: 1; CRFR2-BP antag: 2; MIN6 prolif-2: -3

What do the screens show for `Cc1cccc2cc(C=NNC(=O)c3ccccc3O)c(Cl)nc12`?
UCH37 DUB inh: 0

Results for COc1cc(N)c(Cl)cc1C(=O)OCC(=O)NCC1CCCCC1 ?
UCH37 DUB inh: 1; H9c2 protect: 7; MIN6 prolif-1: 8.8*; iPSC survival up: -1; CRFR2-BP ag: -2; CRFR2-BP antag: -19; MIN6 prolif-2: -6

How did CCc1ccc(NC(=O)c2noc3c2CCc2ccccc2-3)cc1 do in these assays?
UCH37 DUB inh: 5; H9c2 protect: -6; MIN6 prolif-1: 7.2*; iPSC survival up: 6; CRFR2-BP ag: 1; CRFR2-BP antag: -16; MIN6 prolif-2: -1

Results for CCOC(=O)c1oc2ccccc2c1NC(=O)COc1cccc(OC)c1 ?
UCH37 DUB inh: -25; H9c2 protect: -5; MIN6 prolif-1: 0; iPSC survival up: -2; CRFR2-BP ag: 2; CRFR2-BP antag: 19

How did COc1ccc(Cl)cc1C(=O)OCC(=O)NCCNC(=O)COC(=O)c1cc(Cl)ccc1OC do in these assays?
UCH37 DUB inh: -3; H9c2 protect: 4; MIN6 prolif-1: 9.7*; iPSC survival up: 0; CRFR2-BP ag: 0; CRFR2-BP antag: -7; MIN6 prolif-2: 1

What do the screens show for `N#Cc1c2c(c(NCCN3CCOCC3)n3c1nc1ccccc13)CCCC2`?
UCH37 DUB inh: -48; H9c2 protect: -1; MIN6 prolif-1: 7.5*; iPSC survival up: 0; CRFR2-BP ag: 0; CRFR2-BP antag: -9; MIN6 prolif-2: 5

How did O=C(Cn1ccc(C(F)(F)F)n1)NN=Cc1ccc(N2CCOCC2)cc1 do in these assays?
UCH37 DUB inh: -185

What do the screens show for `Fc1ccc(NN=C2CC(c3ccccc3)Oc3ccccc32)c(F)c1` (stereo not drawn)?
UCH37 DUB inh: 3

What do the screens show for `Cc1cc(C)nc(-n2nc(C)cc2NC(=O)CN2CCC(C)CC2)n1`?
UCH37 DUB inh: 2; H9c2 protect: 14; MIN6 prolif-1: 4.9*; iPSC survival up: 3; CRFR2-BP ag: -7; CRFR2-BP antag: 30; MIN6 prolif-2: -6

How did CCN(CC)CCP(=O)(c1ccccc1)c1ccccc1 do in these assays?
UCH37 DUB inh: 3; H9c2 protect: 2; MIN6 prolif-1: 4.6*; iPSC survival up: 1; CRFR2-BP ag: -1; CRFR2-BP antag: -9; MIN6 prolif-2: -3

How did COc1ccc(-c2nc3c(c(SCC(=O)N4CCCC4)n2)COC(C)(C)C3)cc1 do in these assays?
UCH37 DUB inh: 0; H9c2 protect: 4; MIN6 prolif-1: 11*; iPSC survival up: -1; CRFR2-BP ag: -1; CRFR2-BP antag: -10; MIN6 prolif-2: -5

How did CC1(C)Cc2cccc(OCC(=O)Nc3ccccc3F)c2O1 do in these assays?
H9c2 protect: 4; MIN6 prolif-1: 15*; iPSC survival up: 0; CRFR2-BP ag: -1; CRFR2-BP antag: 7; MIN6 prolif-2: -5

What do the screens show for `COc1cccc(C(=O)NN=Cc2ccc(OC)c(COc3ccccc3C(N)=O)c2)c1`?
UCH37 DUB inh: 1

What do the screens show for `C=CCc1cc(C=Nn2cnnc2)cc(OCC)c1O`?
UCH37 DUB inh: -1

How did CCOC(=O)NN=C(c1ccccc1)C1CCCCC1 do in these assays?
UCH37 DUB inh: 2

Results for Cc1ccc(CNC(=O)CCNC(=O)N2CCn3c2nc2ccccc23)cc1 ?
UCH37 DUB inh: 2; H9c2 protect: 0; MIN6 prolif-1: 14*; iPSC survival up: 0; CRFR2-BP ag: 0; CRFR2-BP antag: 6; MIN6 prolif-2: -2
